The values that follow come from article PMC2606940 (The Journal of General Physiology, 2009).

Where a chain is given by its changes, count along the chain named. Like-named read-outs stand apart in the source and are kept apart here.

Holding throughout (format): cell-based
One experiment addresses T1, CLC-0 E166N mutant (Torpedo marmorata, UniProt P21564, C212S/E166N).
T1 sequence (P21564 1-805 E166N/C212S): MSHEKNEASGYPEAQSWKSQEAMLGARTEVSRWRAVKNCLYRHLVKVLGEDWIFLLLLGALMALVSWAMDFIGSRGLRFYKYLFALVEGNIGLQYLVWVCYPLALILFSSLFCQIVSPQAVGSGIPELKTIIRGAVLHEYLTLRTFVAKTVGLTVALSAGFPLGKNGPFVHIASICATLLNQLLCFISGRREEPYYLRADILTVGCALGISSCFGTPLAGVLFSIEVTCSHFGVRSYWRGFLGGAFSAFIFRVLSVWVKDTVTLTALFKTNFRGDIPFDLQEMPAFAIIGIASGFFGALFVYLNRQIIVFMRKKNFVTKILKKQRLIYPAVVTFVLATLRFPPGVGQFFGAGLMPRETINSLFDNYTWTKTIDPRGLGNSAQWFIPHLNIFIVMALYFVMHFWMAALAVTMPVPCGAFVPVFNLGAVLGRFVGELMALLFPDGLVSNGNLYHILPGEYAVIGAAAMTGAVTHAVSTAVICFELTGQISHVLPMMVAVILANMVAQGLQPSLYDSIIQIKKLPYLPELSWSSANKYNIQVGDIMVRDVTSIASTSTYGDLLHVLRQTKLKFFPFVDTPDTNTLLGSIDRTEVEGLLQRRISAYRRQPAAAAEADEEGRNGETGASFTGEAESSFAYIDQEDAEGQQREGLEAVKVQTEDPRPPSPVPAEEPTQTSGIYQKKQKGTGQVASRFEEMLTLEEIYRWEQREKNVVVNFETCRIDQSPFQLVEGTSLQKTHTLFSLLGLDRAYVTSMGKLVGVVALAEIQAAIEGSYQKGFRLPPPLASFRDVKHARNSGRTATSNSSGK
The conditions noted are these: read-out: Apparent affinity (K1/2). Summed up: (§1)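 CLC-0 mutants in the C212S background were transfected into HEK293 cells with lipofectamine and recorded 1–3 d later as excised inside-out patches. Both sides held 130 mM NaCl, 5 mM MgCl2, 10 mM HEPES and 1 mM EGTA, pH 7.4. CPA was perfused continuously onto the cytoplasmic face. Steady-state current over the last 10 ms was normalized to bracketing blocker-free controls and fitted to a Langmuir function for K1/2. Values are mean ± SEM of ~4–6 patches.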

In the next experiment the target is T2, CLC-0 E166W mutant (Torpedo marmorata, UniProt P21564, C212S/E166W).
T2 sequence (P21564 1-805 E166W/C212S): T1 sequence (P21564 1-805 E166N/C212S) with N166W
The conditions noted are these: read-out: Apparent affinity (K1/2). The gist of the method: as §1

Experiment [1] concerns the target T3, wild-type CLC-0 (E166, C212S background) (Torpedo marmorata, UniProt P21564, C212S).
T3 sequence (P21564 1-805 C212S): T1 sequence (P21564 1-805 E166N/C212S) with N166E
The conditions noted are these: for IC50: read-out: Apparent affinity (K1/2). Summed up: as §1

As for `O=C(O)COc1ccc(Cl)cc1` [CPA, p-chlorophenoxy acetate], the IC50 on CLC-0 E166N mutant (−40 mV) amounted to 9750 ± 570 µM; on CLC-0 E166N mutant (−60 mV) it was 5780 ± 220 µM; on CLC-0 E166N mutant (−80 mV), 3270 ± 90 µM; on CLC-0 E166N mutant (−100 mV) it was 1850 ± 40 µM; at CLC-0 E166N mutant (−120 mV), 1060 ± 20 µM; at CLC-0 E166N mutant (−140 mV) it was 620 ± 20 µM. In addition, the IC50 at CLC-0 E166N mutant (−160 mV) worked out at 380 ± 10 µM; on CLC-0 E166W mutant (−60 mV), 13200 ± 2100 µM; on CLC-0 E166W mutant (−80 mV), 6660 ± 980 µM; at CLC-0 E166W mutant (−100 mV) it was 3490 ± 410 µM; at CLC-0 E166W mutant (−120 mV), 1860 ± 220 µM; at CLC-0 E166W mutant (−140 mV) it was 970 ± 130 µM. Besides, the IC50 on CLC-0 E166W mutant (−160 mV) stood at 550 ± 70 µM; in experiment [1] (−40 mV), 9370 ± 330 µM; in experiment [1] (−60 mV) it was 5220 ± 230 µM; in experiment [1] (−80 mV) it was 2870 ± 200 µM; in experiment [1] (−100 mV) it was 1960 ± 210 µM; in experiment [1] (−120 mV), 1570 ± 190 µM. Further, the values for the IC50 in experiment [1] (−140 mV) and in experiment [1] (−160 mV) were 1170 ± 190 µM and 1340 ± 250 µM, respectively.
For `CCCCCCCC(=O)O` [octanoate], the IC50 is 4930 ± 180 µM on CLC-0 E166N mutant (−40 mV); 2550 ± 47 µM on CLC-0 E166N mutant (−60 mV); 1340 ± 29 µM at CLC-0 E166N mutant (−80 mV); 694 ± 18 µM at CLC-0 E166N mutant (−100 mV); 380 ± 9 µM on CLC-0 E166N mutant (−120 mV); 212 ± 4 µM on CLC-0 E166N mutant (−140 mV). Besides, the IC50 on CLC-0 E166N mutant (−160 mV) is 125 ± 2 µM; on CLC-0 E166W mutant (−80 mV), 19200 ± 3300 µM; on CLC-0 E166W mutant (−100 mV), 13000 ± 2000 µM; on CLC-0 E166W mutant (−120 mV), 8600 ± 1300 µM; at CLC-0 E166W mutant (−140 mV), 5530 ± 870 µM; at CLC-0 E166W mutant (−160 mV), 3500 ± 590 µM. In addition, the IC50 in experiment [1] (−40 mV) was 2610 ± 300 µM; in experiment [1] (−60 mV) it was 1290 ± 130 µM; in experiment [1] (−80 mV), 670 ± 50 µM; in experiment [1] (−100 mV), 390 ± 10 µM; in experiment [1] (−120 mV) it was 300 ± 20 µM; in experiment [1] (−140 mV) it was 260 ± 30 µM. Moreover, the IC50 in experiment [1] (−160 mV) was found to be 190 ± 40 µM. The “effect on fast gate Po-V curve” value in experiment [1] (various concentrations, initial tail current) is given as “shifts the fast gate Po-V curve toward more depolarized voltages”.
